# Screens as filed in PubChem BioAssay.
# Many of the other results were omitted from the sample, so hits are more common in it than they were.
# BAP1 inh = human BAP1 deubiquitinase inhibition; Q92560; recombinant BAP1, Ub-AMC hydrolysis fluorescence kinetic; hits give low values; calls only at 20 µM; 0.48% of 72,000 active;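 active means activity remaining at or below 50% of control, provided the compound also passes the data quality filters; inactive means the rest, including low values that fail the filters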;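 further: 100% = DMSO wells rate and 0% = substrate alone blank rate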
# Target sequence (Q92560 whole entry, looked up): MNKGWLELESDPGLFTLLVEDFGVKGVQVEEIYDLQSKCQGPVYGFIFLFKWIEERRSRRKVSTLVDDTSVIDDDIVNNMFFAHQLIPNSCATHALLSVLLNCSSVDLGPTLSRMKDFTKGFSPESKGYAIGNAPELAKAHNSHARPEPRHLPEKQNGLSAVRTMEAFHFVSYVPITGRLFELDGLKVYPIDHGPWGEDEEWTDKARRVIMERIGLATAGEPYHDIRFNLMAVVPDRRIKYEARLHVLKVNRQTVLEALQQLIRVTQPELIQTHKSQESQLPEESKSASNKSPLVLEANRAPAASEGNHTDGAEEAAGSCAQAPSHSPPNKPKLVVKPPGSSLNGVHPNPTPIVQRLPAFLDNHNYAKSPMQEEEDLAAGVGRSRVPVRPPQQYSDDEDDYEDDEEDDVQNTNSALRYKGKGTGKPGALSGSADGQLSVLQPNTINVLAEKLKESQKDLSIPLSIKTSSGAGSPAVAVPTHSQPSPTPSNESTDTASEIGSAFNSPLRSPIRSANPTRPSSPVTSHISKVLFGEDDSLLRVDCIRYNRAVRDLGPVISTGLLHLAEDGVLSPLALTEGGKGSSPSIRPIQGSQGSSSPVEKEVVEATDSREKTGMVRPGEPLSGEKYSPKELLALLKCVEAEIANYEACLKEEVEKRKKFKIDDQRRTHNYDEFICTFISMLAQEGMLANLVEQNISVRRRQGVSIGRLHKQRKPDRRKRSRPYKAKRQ
# WNV NS2B-NS3 inh = WNV NS2B-NS3 proteinase inhibition | AID 577 | z-score (no concentration beside the values) | 0.18% of 65,000 active | WNV NS2B-NS3 protease, fluorogenic substrate Ex360/Em465; hits give low values | P06935; in the data active means z-score below about -3
# Ecoli tolC = blocks growth of E. coli BW25113 tolC mutant. OD615. growth inhibition, % at 10 µM (by protocol). 2.2% of 65,000 active. AID 573;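 active means growth inhibition at or above a cutoff equal to the mean over every tested compound plus 3 SD, cut at about 60% in these data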;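 further: growth measured after 20 h incubation at 37 °C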
#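 Test system – E. coli BW25113 ΔtolC::kan, tolC deletion mutant strain · Detection – OD at 615 nm · Buffer or medium – LB with kanamycin 50 µg/mL · Times – 20 h compound exposure of bacteria at 37 °C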
# E coli WT exp = blocks growth of wild type E. coli BW25113; OD600 absorbance; growth inhibition, % at 100 µM; 0.15% of 98,000 active; AID 710;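 active means growth inhibition above about 50% at one test dose, limit read from the data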;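 further: growth measured after 20 h incubation at 37 °C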
# TNAP act DEA = activators of human TNAP at intermediate phosphate acceptor; 64,000 tested, under 10 active; purified TNAP, CDP-star luminescence, 100 mM DEA, 30 min; hits give high values; scale: 0 levamisole-inhibited, 1 vehicle-only enzyme; AID 813; P05186; activation factor at 20 µM;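 active means activation factor of at least 2 at 20 µM, relative to controls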
# The depositor's hits bear a star; i = inactive; . = not tested or not shown; + = active, no number.
SMILES,BAP1 inh,WNV NS2B-NS3 inh,Ecoli tolC,E coli WT exp,TNAP act DEA
CCCCOC(=O)Nc1ccc(C(=O)OCCC)cc1,i,-2.4,67*,5,0.8
N#CCOc1ccc2cc(-c3nc4ccccc4s3)c(=O)oc2c1,i,.,.,.,.
CCN(c1cccc(C(F)(F)F)c1)S(=O)(=O)c1ccc2c(c1)CCN2C(=O)C1CC1,i,0.4,69*,2,0.9
CC(=O)NC1=C(C#N)C(c2ccccc2)c2c(ccc3ccccc23)O1 (configuration not stated),.,.,.,-16,.
CCn1c(=O)c2cc(C(=O)N3CCCC3)sc2c2ccccc21,.,0.67,0,.,1
Cc1ccc(NC(=O)c2ccc(NS(=O)(=O)c3c(C)noc3C)cc2)cc1C,i,-0.79,76*,7,0.9
CCCCN(CC)S(=O)(=O)c1ccc(C(=O)Nc2nnc(-c3ccccc3Cl)o2)cc1,i,3.5,100*,-2,1
Cc1[nH]c2ccccc2c1NC(=O)CN1CCN(c2cccc(C(F)(F)F)c2)CC1,i,-0.3,75*,6,1
CCn1cc(C(=O)NC2CC3CCC2C3)c(=O)c2ccc(C)nc21 (configuration not stated),.,-1.3,0,.,1
O=C1c2ccccc2C(Nc2cccc(C(F)(F)F)c2)N1Cc1ccco1 (configuration not stated),i,0.51,93*,-5,0.9
O=C(COc1ccc2ccccc2c1Br)N1CCN(c2ccccn2)CC1,i,-0.01,93*,-15,1
O=C(Nc1ccc2oc(Cc3ccc(Cl)cc3)nc2c1)c1cccnc1,i,-0.06,69*,-15,0.9
c1ccc(-c2nc(CSc3nnc(-c4cccs4)o3)cs2)cc1,i,-0.94,63*,-28,0.9
O=C(O)c1ccc2cccc(Cl)c2c1O,.,2,30,0,0.9
O=C(CN(Cc1ccc2c(c1)OCO2)C(=O)CSc1nc2ccccc2o1)NC1CCCCC1,i,1.2,100*,2,1
Cc1ccc(SCc2cc(=O)[nH]c(/N=C(\N)Nc3ccc(C)c(C)c3)n2)cc1,.,.,.,-14,.
CCOC(=O)Cc1c(C)nc2c(-c3ccc(Cl)cc3)c[nH]n2c1=O,.,-1.1,99*,21,0.8
COc1ccc(-c2[nH]ncc2-c2ccc(Cl)cc2)c(O)c1,i,0.56,98*,18,1
COc1ccc(Cc2nnc(NC(=O)Cc3cccs3)s2)cc1OC,+,-1.1,-7,-4,.
CC(OC(=O)c1cc(=O)[nH]c2ccccc12)c1ccccc1 (configuration not stated),i,0.33,6,-5,0.9
O=[N+]([O-])c1ccc(S(=O)(=O)Nc2nc(-c3ccc(Cl)cc3)cs2)cc1,i,.,.,.,.
CC1=CC(C)(C)N2C(=O)C3(C(C#N)=C(N)OC4=C3C(=O)CC(C)(C)C4)c3cccc1c32 (configuration not stated),i,1.8,-16,-12,1
N=c1c2c(-c3ccccc3)c(-c3ccccc3)n(Cc3ccccc3)c2ncn1CCCn1ccnc1,i,-0.6,23,28,1.5
COc1ccc(-c2cn3c(C)c(C(=O)N4CCc5ccccc5C4)sc3n2)cc1,+,2.3,28,.,1.1
Cn1cc(SCC(=O)Nc2nc3ccccc3s2)c2ccccc21,i,-0.06,62*,-23,0.9
SMILES,BAP1 inh,WNV NS2B-NS3 inh,Ecoli tolC,E coli WT exp,TNAP act DEA
CCCCN(CCCC)S(=O)(=O)c1ccc(C(=O)Nc2nnc(CSC)o2)cc1,i,1.2,99*,8,0.9
Cc1nn(-c2ccccc2)c2[nH]c(=O)c(CNc3ccc4c(c3)OCCO4)cc12,i,-1,38,3,0.9
COc1ccc(N2CCN(Cc3cc(=O)oc4ccc(C)cc34)CC2)cc1,.,.,.,-2,.
CC(C)c1nc(N2CCN(C(=O)c3ccco3)CC2)c2c3c(sc2n1)CCCC3,i,0.29,79*,3,0.9
O=C(NCc1ccco1)c1cc2sccc2n1Cc1ccccc1,i,0.59,77*,.,0.8
COCCOC(=O)c1c(C)oc2ccc(OC(=O)c3cccs3)cc12,.,-0.48,40,-6,0.9
C=CCSc1nc2c(c(=O)[nH]c(=O)n2C)n1CCc1ccccc1,i,.,.,.,.
CCCCN(CC)S(=O)(=O)c1ccc(C(=O)Nc2nnc(CSC)o2)cc1,i,-0.72,98*,12,0.9
Cc1cccc(-c2nc(CS(=O)CC(=O)NCCCSC3CCCCC3)c(C)o2)c1 (configuration not stated),i,-1.1,73*,-16,0.9
CCSc1nnc([C@@H]2CCCN2C(=O)OC(C)(C)C)o1,i,0.44,-29,-3,0.9
O=C(Nc1nnc(N=Cc2ccc(Br)s2)s1)c1ccc(S(=O)(=O)N2CCOCC2)cc1,i,.,.,.,.
CC1CCc2cc(F)ccc2N1C(=O)c1cc2nc(-c3ccco3)cc(C(F)(F)F)n2n1 (configuration not stated),i,-0.11,63*,-3,0.9
Cc1ccccc1NS(=O)(=O)c1ccc2c(c1)Cc1cc(S(=O)(=O)Nc3ccccc3C)ccc1-2,i,.,.,.,.
Cc1ccc(S(=O)(=O)N2CCCC2C(=O)NCc2ccccc2)cc1 (configuration not stated),i,.,.,.,.
CC(=O)c1ccc(C)cc1OC(=O)c1ccco1,i,.,.,.,.
CCCCN(CCCC)S(=O)(=O)c1ccc(NC(=O)c2cccs2)cc1,.,.,.,-16,.
O=S(=O)(Nc1nc2ccccc2s1)c1cccc2cccnc12,i,.,.,.,.
O=C(Nc1cc(C(F)(F)F)cc(C(F)(F)F)c1)c1ccc2c(c1)OCCO2,i,.,.,.,.
Cc1onc(-c2ccccc2)c1C(=O)Nc1sc2c(c1C(N)=O)CCC2,i,-0.33,16,-4,0.9
Cc1cc(O)c(/C=N/Nc2ccc(Cl)cc2)c(=O)o1,.,.,.,95*,.
Cc1onc(-c2ccccc2)c1C(=O)Nc1sc2c(c1C#N)CCC2,.,1.3,70*,-1,0.9
Cc1cc([N+](=O)[O-])ccc1Nc1ccc2nonc2c1[N+](=O)[O-],i,.,.,.,.
O=C(CCCSc1nc(-c2ccco2)cc(C(F)(F)F)n1)Nc1ccc2c(c1)OCO2,i,1.4,79*,-6,0.8
CCSc1nnc(NC(=O)c2nc(-c3ccccc3)n(-c3ccccc3)n2)s1,i,0.83,78*,-8,0.9
COc1ccc(C(=O)NC(C)c2nnc(SCC(=O)Nc3nc4ccccc4s3)n2C)cc1 (configuration not stated),i,0.73,15,-7,1
SMILES,BAP1 inh,WNV NS2B-NS3 inh,Ecoli tolC,E coli WT exp,TNAP act DEA
O=C(Nc1ccc2nc(-c3cccs3)[nH]c2c1)c1cccs1,i,0.91,20,-3,0.8
CC1=CC(C)(C)N2C(=O)C3(C(C#N)=C(N)Oc4cc(O)ccc43)c3cccc1c32 (configuration not stated),i,0.32,100*,13,0.9
O=C(NCC(=O)N(Cc1cccs1)C(C(=O)NC1CCCC1)c1ccncc1)c1ccco1 (configuration not stated),i,0.34,.,3,0.9
Cc1cccc(C(=O)Nc2sc(C)c(-c3ccccc3)c2C#N)c1,.,.,.,-21,.
Cc1cccc2sc(NC(=O)CN(C)S(=O)(=O)c3ccc(Br)s3)nc12,.,1.1,92*,-10,0.9
Cc1nn(-c2ccccc2)c2sc(C(=O)N(CC(=O)NC(C)(C)C)Cc3ccco3)cc12,i,0.03,75*,-9,0.9
Cc1cc(N2CCN(C(c3ccccc3)c3ccccc3)CC2)n2ncnc2n1,i,0.83,82*,1,0.9
CCOC(=O)N1CCN(C(=O)COc2ccc(S(=O)(=O)Nc3ccc(OCC)cc3)cc2)CC1,i,-0.35,68*,0,1
